From PubChem BioAssay
Compounds with a hit are over-represented: about 3.4% of the library has one in this group of screens.
ROMK primary: ROMK potassium channel modulators, primary screen, cell-based, thallium flux, MLSMR library; ATP-sensitive inward rectifier potassium channel 1 (Homo sapiens), P48048; Tet-inducible ROMK, thallium flux fluorescence; actives lie on both sides; B-score at 10 µM; 2% of 130,000 active;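 active = signal ratio slope over the read window, or its plate-corrected B-score, at least 3 SD from the plate mean, either direction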;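 note: B-score of the F/F0 ratio slope over 7 to 12 s after thallium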
KCC2 mod: KCC2 cotransporter modulators, thallium flux, primary screen, cell-based, HEK293 KCC2, FluoZin-2 fluorescence, MLSMR; KCC2 cells, thallium flux FluoZin-2 fluorescence; B-score of Tl+ flux slope (higher = more flux/activation; lower = inhibition) at 10 µM; 2.2% of 190,000 active;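 active = thallium flux slope and its plate-corrected score both differing from the plate sample mean at a set confidence after two filtering rounds, in either direction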;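 note: slope of fluorescence scaled to starting intensity during 10 to 20 s after thallium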
Redox H2O2 prof: compounds producing H2O2 with reducing agent – biochemical, NIH compound library profiling, artefact control for MLSCN library redox annotation, primary screen | DTT-dependent redox cycling H2O2, phenol red/HRP absorbance; 100% = 100 µM peroxide control, 0% = buffer | AID 878, 2007 | 0.03% of 200,000 active | activation, % at 10 µM;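 active = activation of at least 50% relative to the plate's high and low controls in the primary single-dose screen; inactive = activation below 50%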;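 note: compound incubated with DTT at 0.8 mM final as the reducing agent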
PKD1 inh: inhibitors of human PKD1 kinase, biochemical, fluorescence polarization; Serine/threonine-protein kinase D1 (Homo sapiens), Q15139; PKD1 kinase fluorescence polarization assay; inhibition, % (concentration not given with the values); 0.056% of 200,000 active; AID 797, 2007; in the data active = inhibition above about 50%
MDM2 E3 inh: MDM2-luciferase reporter signal enhancers, primary screen, MDM2 E3 ligase inhibitor project, cell-based, luminescence, 1536-well. AID 1230, 2008. signal enhancement, % at 5 µM. E3 ubiquitin-protein ligase Mdm2 (Homo sapiens), Q00987. cell-based MDM2 ubiquitination luciferase reporter, 2 h; 0 = plate control, 100 = twice control, blank-subtracted. 0.11% of 210,000 active;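 active = signal enhancement of 30% or more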;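 note: luminescence tracks abundance of the self-degrading MDM2-luciferase fusion protein; higher signal means inhibition of MDM2 E3 ligase activity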
Target sequence (Q00987 whole entry, looked up, the tested form may be a part): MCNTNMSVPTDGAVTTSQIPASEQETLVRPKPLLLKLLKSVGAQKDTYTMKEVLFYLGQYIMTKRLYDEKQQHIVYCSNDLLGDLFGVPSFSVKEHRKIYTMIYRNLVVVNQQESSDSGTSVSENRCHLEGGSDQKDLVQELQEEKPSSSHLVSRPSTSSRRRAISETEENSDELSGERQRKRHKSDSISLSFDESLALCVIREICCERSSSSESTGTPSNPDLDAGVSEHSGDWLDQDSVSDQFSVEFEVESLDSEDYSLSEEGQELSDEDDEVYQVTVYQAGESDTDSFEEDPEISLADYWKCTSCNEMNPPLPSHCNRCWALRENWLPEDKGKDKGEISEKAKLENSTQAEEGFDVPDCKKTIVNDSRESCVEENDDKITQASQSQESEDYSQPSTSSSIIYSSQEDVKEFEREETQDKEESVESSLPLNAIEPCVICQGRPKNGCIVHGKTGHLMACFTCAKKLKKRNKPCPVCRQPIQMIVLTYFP
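Material: stable MDM2–luciferase fusion reporter cells / Quantity: 2000 cells/well / Dosing: single 5 µM compound dose, 0.2% final DMSO / Buffer or medium: DMEM / Schedule: 4 h cell settling then 2 h compound exposure, 37 °C / Detection: luminescence with SteadyLite reagent, 15 min at room temperature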
p97 inhibitor: inhibitors of human p97 ATPase, primary screen, biochemical; Transitional endoplasmic reticulum ATPase (Homo sapiens), P55072; recombinant p97 ATPase, Kinase-Glo ATP luminescence, 3 h; inhibition, % at 8 µM; 0.42% of 220,000 active; AID 1481, 2009; in the data active = inhibition above about 15%
Large screens that a line does not name were inactive.

Oc1oc(-c2cccc3ccccc23)nc1/C=N/c1nccs1	KCC2 mod 23.9 (no result: ROMK primary)
CCOc1cc(-c2cc(-c3ccccc3)nc(N)c2C#N)ccc1O	none
COc1ccc(S(=O)(=O)N2CCCCCC2)cc1C(=O)OCC(=O)NC(N)=O	none (no result: ROMK primary)
O=C(O)c1cc(C(=O)C2CCCCC2)c[nH]1	PKD1 inh 111.9
Cc1cccc(S(=O)(=O)c2c(N)n(Cc3ccco3)c3nc4ccccc4nc23)c1	ROMK primary -2.9, KCC2 mod -5.5
Cc1cccc(C(=O)Nc2nnc(-c3ccncc3)o2)c1	none
O=C(N/N=C/c1c(O)n(Cc2ccccc2)c(=O)c2ccccc12)c1cccnc1	ROMK primary -4.45, KCC2 mod -3.17
Cn1c(=O)oc2cc(S(=O)(=O)N3CCN(c4cccc(Cl)c4)CC3)ccc21	none
CC(=O)NNc1[nH]c2c(c(=O)c1[N+](=O)[O-])c(=O)n(C)c(=O)n2C	none
O=C(NC(=S)Nc1nc2ccccc2s1)c1cccs1	KCC2 mod 72.3
O=C(C1=C[C@@H]2[C@H]3C(=O)N(c4ccc(Cl)cc4)C(=O)[C@H]3[C@@H](C(=O)c3ccc(Cl)cc3)N2C=C1)c1ccccc1	none (no result: ROMK primary)
C/C(=N\Nc1ccc(Cl)c(C(=O)O)c1)c1cccc([N+](=O)[O-])c1	none (no result: Redox H2O2 prof, PKD1 inh)
Cc1ccc(N2C(=S)N=C(Nc3ccccc3C)C23CCOC(C)(C)C3)cc1 (centres undefined)	KCC2 mod 24.2 (no result: ROMK primary)
CCOC(=O)c1c(-c2ccccc2)csc1NC(=S)NC	KCC2 mod 36
COCCNC(=O)c1cc2nc3c(c(C(F)(F)F)n2n1)CCc1ccccc1-3	none
Fc1ccc(/C=N/NC(=S)Nc2ccc(Cl)cc2)cc1F	KCC2 mod 8.56 (no result: ROMK primary)
CCCN1CCN(C(=O)Cn2cccc2C(=O)c2ccccc2)CC1	none (no result: ROMK primary)
Cc1ccc(S(=O)(=O)N/N=C\c2ccc3c(c2)OCO3)cc1	p97 inhibitor 16 (no result: ROMK primary)
CCOC(=O)C1CCN(C(=O)Cc2c(C(=O)O)n(CC)c3ccccc23)CC1	none (no result: ROMK primary)
Cc1[nH]n(-c2cccc3ccccc23)c(=O)c1/C=N/c1sc2c(c1C#N)CCC2	KCC2 mod 26
CC(C)CCn1c(=O)c2ccccc2n2c(CN3C(=O)NC4(CCC(C)CC4)C3=O)nnc12 (centres undefined)	ROMK primary 4
O=[N+]([O-])c1ccc(N2CCCC2)cc1NC1CC1	none (no result: ROMK primary)
CCOC(=O)c1ccc(NC(=S)NC(=O)COc2ccccc2)cc1	KCC2 mod 17.5 (no result: ROMK primary)
CCOc1ccc(C(=O)NC(=S)Nc2ccccn2)cc1[N+](=O)[O-]	none
Fc1ccc(NC(=S)N/N=C/c2cccc(Br)c2)c(F)c1	KCC2 mod 3.97
O=C(NC(=S)Nn1cnc2c(cnn2-c2ccccc2)c1=O)c1ccc(Oc2ccccc2)cc1	KCC2 mod 17.9 (no result: Redox H2O2 prof)
Cc1cc(C(=O)NCCc2ccccc2)ccc1[N+](=O)[O-]	none (no result: ROMK primary, KCC2 mod)
COC(=O)c1ccc(NC(=S)NC(=O)c2cc(-c3ccccc3)nc3ccccc23)cc1	KCC2 mod 6
CN1C(C(=O)NCc2cccc(Br)c2)CC2Cn3c(nc4cc5ccccc5cc43)C21 (centres undefined)	MDM2 E3 inh 31.4 (no result: ROMK primary, Redox H2O2 prof, PKD1 inh, p97 inhibitor)
CCN(C(=O)Cn1cc(C(C)=O)c2ccccc21)c1ccccc1	none
CC1CN(S(=O)(=O)c2ccc(C(=O)Nc3nnc(-c4ccccn4)o3)cc2)CC(C)O1 (centres undefined)	none
Cn1c(SCC(=O)c2cc3ccccc3o2)nnc1-c1ccccc1	KCC2 mod -7.24 (no result: ROMK primary)
Cc1ccc(C2=NN(Cc3nnc(-c4ccccc4)o3)C(=O)SC2)cc1	none
O=C(NC(=S)NNC(=O)c1cccs1)c1ccc(Br)o1	KCC2 mod 15.2
O=C(N/N=C/c1ccc(O)cc1)c1cccc(N/N=C/c2ccc(O)cc2)c1	p97 inhibitor 17.4 (no result: ROMK primary, KCC2 mod, Redox H2O2 prof, PKD1 inh)
N#CN(CC(N)=O)c1nc(N2CCCCC2)nc(N2CCCCC2)n1	none (no result: ROMK primary)
Oc1c(Cl)cc(Cl)c2c1NCCC2	KCC2 mod 13.6 (no result: ROMK primary)
CN1CC=C2C(C#N)=C(N)C(C#N)(C#N)[C@H](c3cccs3)[C@H]2C1	none
O=C(NC(=S)N1CCCc2ccccc21)c1ccc(Cl)cc1	KCC2 mod 56.5
COc1ccc(C(=O)N(Cc2ccco2)C(C(=O)NC2CCCC2)c2ccc(O)cc2)cc1OC (centres undefined)	none (no result: ROMK primary, MDM2 E3 inh)
CCCCNC(=O)CC1C(=O)N(Cc2ccccc2)C(C)c2nc3ccccc3n21 (centres undefined)	none (no result: KCC2 mod)
O=C(CNC(=S)NC(=O)c1cccs1)c1ccccc1	KCC2 mod 10.7
COc1ccc(NC(=O)C2C3CC/C=C\CCC32)cc1 (centres undefined)	none (no result: ROMK primary, Redox H2O2 prof, PKD1 inh)
CN(C)c1nc(SCC#N)nc(N2CCOCC2)n1	none (no result: ROMK primary)
CC(=O)Nc1sc2c(c1C(N)=O)CCC2	ROMK primary 2.5 (no result: MDM2 E3 inh)
CCCCn1c(=S)[nH]c2c(oc3ccc(Cl)cc32)c1=O	ROMK primary 4.81 (no result: KCC2 mod, MDM2 E3 inh)
N=C1C(c2nc3ccccc3[nH]2)=C(O)CN1c1ccccc1	MDM2 E3 inh 41.1
Cc1nn(C(C)(C)C)c(OC(=O)c2cccs2)c1S(=O)(=O)c1ccccc1	none (no result: ROMK primary)
O=C(Nc1ccc(Cl)cc1)c1ccc(-n2cccn2)c([N+](=O)[O-])c1	MDM2 E3 inh 38.4 (no result: ROMK primary, KCC2 mod)
COc1ccc(C(=O)/C(C#N)=N/Nc2cccc([N+](=O)[O-])c2)cc1	ROMK primary 7.59, KCC2 mod -5.05
O=C(c1cc(-c2ccccc2)n[nH]1)N1CCc2c([nH]c3ccccc23)C1c1ccccn1 (centres undefined)	none
COc1cc2[nH]c3c(Cl)ncnc3c2cc1OC	none (no result: ROMK primary)
COC(=O)c1cccc(-c2ccc(C(c3c(C)[nH][nH]c3=O)c3c(C)[nH][nH]c3=O)o2)c1	none (no result: KCC2 mod)
CCN1CCN(C(=O)CS(=O)Cc2nc(-c3ccc(OC)cc3)oc2C)CC1 (centres undefined)	none (no result: ROMK primary)
O=C(NNC(=S)Nc1cccc2ccccc12)c1cccc(Br)c1	KCC2 mod 14
COc1ccc(CN2CC(C(=O)NCCC(C)C)CC2=O)cc1 (centres undefined)	none
CC(C)c1ccc(-n2cccc2/C=C2/C(=N)N3C=CSC3=NC2=O)cc1	KCC2 mod 22
CCCc1oc(C(=O)O)cc1CN1CCCC1	none
CCOC(=O)c1c(-c2ccc(C)o2)csc1NC(=S)NC(=O)c1cccs1	KCC2 mod 6.3
CCC(=O)Nc1ccc2c(c1)nc1n2CCN(C2CCCCC2)C1	none
O=C(COc1ccccc1)NC(=S)Nc1cccc([N+](=O)[O-])c1	KCC2 mod 43.2
CCN(CC)C(=O)c1c(NC(=O)c2ccccc2)sc(C)c1C	p97 inhibitor 14.7 (no result: KCC2 mod)
O=C(Nc1nc(=O)c2ccccc2s1)c1ccc(F)cc1	KCC2 mod 47.3 (no result: ROMK primary)
CC(/C=C1\SC(=S)N(c2ccc(C(=O)O)cc2)C1=O)=C\c1ccccc1	none (no result: Redox H2O2 prof, PKD1 inh)
Oc1[nH]c2ccccc2c1N=NC(=S)NCC1CCCO1 (centres undefined)	KCC2 mod 4.2 (no result: ROMK primary)
Cc1cccc(OCCn2c(=S)[nH]c3ccccc32)c1	KCC2 mod 8.91
